Source: paper PMC9447421 (FASEB BioAdvances, 2022)
Counter-ions that a name gives are not always drawn.

How the values were obtained:
hT2R4 [1] = conditions: human T2R4; cited from earlier work
A. mexicanus T2R4 = biological target: T1, A. mexicanus T2R4 (Astyanax mexicanus, UniProt A0A3B1ICP8); assay: Calcium mobilization assay, HEK293T cells stably expressing T2R4; type: cell-based
T1 sequence (A0A3B1ICP8 2-338): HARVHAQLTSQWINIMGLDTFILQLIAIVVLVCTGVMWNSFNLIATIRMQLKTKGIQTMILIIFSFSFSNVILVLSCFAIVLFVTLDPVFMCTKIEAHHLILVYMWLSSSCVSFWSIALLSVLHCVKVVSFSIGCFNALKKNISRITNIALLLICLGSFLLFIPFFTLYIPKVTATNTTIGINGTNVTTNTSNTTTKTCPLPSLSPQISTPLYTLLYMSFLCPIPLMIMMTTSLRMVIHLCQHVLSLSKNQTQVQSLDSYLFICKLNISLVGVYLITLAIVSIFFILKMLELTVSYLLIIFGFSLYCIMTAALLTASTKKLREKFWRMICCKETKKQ

[2] = system: canonical Gβγ‐PLC signaling pathway activated by T2Rs (T2R1); type: cell-based, Astyanax mexicanus; conditions: T2R1 cells; blocker 10 μM, 30 min pretreatment; brine shrimp 5 mg/ml
Summary of the method: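 HEK293T cells stably expressing FLAG-tagged fish T2R1, selected in hygromycin (200 μg/ml). Brine shrimp (300 mg ground food per 10 ml) and blockers prepared in assay buffer (1X HBSS, 20 mM HEPES). Cells loaded with Fluo-4 NW, 35 min at 37°C then 35 min at room temperature. Compounds added robotically on a FlexStation 3. Signal baseline-subtracted against parental HEK293T cells and reported as ΔRFU.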

hT2R4 [3] = conditions: human T2R4; cited from earlier work; remark: listed apart in the source
hT2R1 = conditions: human T2R1; cited from earlier work

## COc1ccc2c(c1)[C@]13CCCC[C@@H]1[C@H](C2)N(C)CC3 [DXM, dextromethorphan]
hT2R4 [1]
  Activation of hT2R4: does not activate
A. mexicanus T2R4
  EC50: 1.43 mM

## COc1ccc2c(c1)CC[C@@H]1[C@@H]2CC[C@]2(C)[C@@H](NCCCCCCN3C(=O)C=CC3=O)CC[C@@H]12 [U73122]
[2]
  Effect of pretreatment on brine shrimp-induced calcium mobilization: significant decrease in calcium mobilization

## COc1ccc2c(c1)CC[C@@H]1[C@@H]2CC[C@]2(C)[C@@H](NCCCCCCN3C(=O)CCC3=O)CC[C@@H]12 [U73343]
[2]
  Effect of pretreatment on brine shrimp-induced calcium mobilization: no significant differences

## O=C1OC2(c3ccccc31)c1ccc(O)c(O)c1Oc1c2ccc(O)c1O [gallein, Gallein]
[2]
  Effect of pretreatment on brine shrimp-induced calcium mobilization: significant decrease in calcium mobilization

## C=C[C@H]1C[N@@]2CC[C@H]1C[C@H]2[C@H](O)c1ccnc2ccc(OC)cc12 [quinine, quinine hydrochloride]
hT2R4 [3]
  Effect on hT2R4 expression (pharmacological chaperone): acts intracellularly to enhance hT2R4 expression
hT2R1
  Activation of hT2R1: does not activate
